Results from ChEMBL document CHEMBL4261484, “Design, synthesis and anticonvulsant-analgesic activity of new N-[(phenoxy)alkyl]- and N-[(phenoxy)ethoxyethyl]aminoalkanols” (Medchemcomm, 2017).
Activity calls are given as the source filed them.

Tests used:
[1] = system: Mus musculus; assay: Neurotoxicity in mouse assessed as motor impairment by measuring loss of coordination at 27 mg/kg, ip measured for 60 secs by chimney test relative to control; type: toxicity, organism-based; details: in vivo, 1 min
Summary of the method: (§1)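 Mice dosed ip; trained, selected animals placed in a horizontal tube 25 cm long and 2.5 cm in diameter, then tube reversed so mice must climb out backward. Read-outs: escape time (s) ± SEM and % animals losing coordination versus control. Unpaired t test.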

[2] = system: Mus musculus; assay: Anticonvulsant activity in ip dosed mouse assessed as protection against maximal electroshock-induced seizures; type: functional
Summary of the method: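 Mice were dosed ip. Maximal seizures were induced by auricular electrodes (25 mA, 500 V, 50 Hz, 0.2 s). Absence of hind-limb tonic extension counted as protection. […] Motor impairment was scored on a 10 rpm rotarod, giving TD50 the same way.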

[3] = system: Mus musculus; assay: Anticonvulsant activity in mouse assessed as protection against subcutaneous pentylenetetrazole-induced seizures at 100 mg/kg, ip measured for 30 mins post pentylenetetrazole challenge at 0.5 hrs after compound dosing relative to control; type: functional
[4] = system: Mus musculus; assay: Toxicity in mouse at 30 mg/kg, ip measured during maximal electroshock seizure test; type: organism-based; details: in vivo
[5] = Cytotoxicity against mouse CRL-2541 cells assessed as effect on cell viability at 10 to 250 uM after 24 hrs by MTT assay; type: cell-based
[6] = system: Mus musculus; assay: Anticonvulsant activity in mouse assessed as protection against subcutaneous pentylenetetrazole-induced seizures by measuring latency time of tonic seizures at 100 mg/kg, ip measured for 30 mins post pentylenetetrazole challenge at 0.5 hrs after compound dosing (reference value: 562.8 to 614.9 secs); type: functional
[7] = system: HepG2; assay: Cytotoxicity against human HepG2 cells assessed as effect on cell viability at 10 to 250 uM after 24 hrs by MTT assay; type: cell-based; details: hepg2, 24 h
Summary of the method: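 HepG2 cells grown in MEM with 10% FBS (37 °C, 5% CO2) and seeded at 1 × 10^4. After overnight culture, exposed to 10–250 μM for 24 h. MTT for 3 h, formazan dissolved, OD 570 nm. Viability is % of control ± SEM from three independent experiments.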

[8] = system: Mus musculus; assay: Anticonvulsant activity in mouse assessed as increase in electroconvulsive threshold at 10 mg/kg, ip by maximal electroshock seizure threshold test relative to control; type: functional
[9] = system: Mus musculus; assay: Toxicity in mouse at 100 mg/kg, ip measured during maximal electroshock seizure test; type: organism-based; details: in vivo
[10] = system: Mus musculus; assay: Anticonvulsant activity in mouse assessed as protection against subcutaneous pentylenetetrazole-induced seizures at 30 mg/kg, ip measured for 30 mins post pentylenetetrazole challenge at 0.5 hrs after compound dosing relative to control; type: functional
[11] = system: Mus musculus; assay: Anticonvulsant activity in mouse assessed as protection against subcutaneous pentylenetetrazole-induced seizures by measuring latency time of tonic seizures at 30 mg/kg, ip measured for 30 mins post pentylenetetrazole challenge at 0.5 hrs after compound dosing (reference value: 562.8 to 614.9 secs); type: functional
[12] = Neurotoxicity in ip dosed mouse assessed as motor impairment measured for one min by rotarod test; type: toxicity, organism-based; details: in vivo
Summary of the method: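 Mice trained on an accelerating rotarod, then tested at least 24 h later after ip pretreatment, on a rod turning at 10 rpm. Neurotoxicity was scored as failure to stay on the rod for one minute. Read-out is mice impaired over mice tested.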

[13] = system: Mus musculus; assay: Anticonvulsant activity in mouse assessed as current strength required to induce tonic hind-limb extension in 50% of the animals at 10 mg/kg, ip by maximal electroshock seizure threshold test (reference value: 6.05 to 8.13 mA); type: functional
[14] = system: HepG2; assay: Cytotoxicity against human HepG2 cells assessed as effect on cell viability at 10 to 250 uM after 24 hrs by neutral red assay; type: cell-based; details: hepg2, 24 h
Summary of the method: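 HepG2 cells seeded at 5 × 10^4 per well, then after 24 h given medium with 10–250 μM for 24 h. Viability by neutral red staining, OD 570 nm. Results are % of control ± SEM, three independent experiments.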

[15] = Protection index, ratio of TD50 for neurotoxicity in ip dosed mouse by rotarod test to ED50 for anticonvulsant activity in mouse by maximal electroshock seizure test; type: toxicity, organism-based; details: in vivo, read-out: Ratio TD50/ED50
[16] = system: Mus musculus; assay: Anticonvulsant activity in mouse assessed as protection against maximal electroshock-induced seizures at 100 mg/kg, ip; type: functional, organism-based
Summary of the method: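 Mice dosed ip; maximal seizures induced by auricular electroshock (25 mA, 500 V, 50 Hz, 0.2 s). Endpoint: hind-limb tonic extension; animals without it scored protected. Read-out is number protected over number tested.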

[17] = system: Mus musculus; assay: Toxicity in mouse at 25 mg/kg, ip measured during maximal electroshock seizure test; type: organism-based; details: in vivo
[18] = system: Mus musculus; assay: Toxicity in mouse assessed as effect on spontaneous activity at 27 mg/kg, ip measured for 30 mins by photoresistor actometer relative to control; type: organism-based; details: in vivo, 0.5 h
Summary of the method: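 Mice dosed ip; locomotor activity by photoresistor actometers counting light-beam interruptions. Each mouse was habituated 30 min in a cage, then crossings were counted over a 30 min session. Data are mean ± SEM and % change vs control; unpaired t test.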

[19] = system: Mus musculus; assay: Analgesic activity in mouse assessed as decrease in time of paw licking during phase 2 at 27 mg/kg, ip measured for 15 to 30 mins by formalin test relative to control; type: functional; parameters: scale not given: the % may be the effect or the level left
Summary of the method: (§2)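 Formalin test in mice: 20 μL of 5% formalin injected intraplantarly into the right hind paw. Each mouse was observed alone in a glass beaker for 30 min. Time (s) spent licking or biting the injected paw was recorded at 0–5 min (acute phase) and 15–30 min (inflammatory phase).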

[20] = system: Mus musculus; assay: Neurotoxicity in mouse assessed as motor impairment by measuring time of escaping from chimney at 27 mg/kg, ip measured for 60 secs (reference value: 8.87 +/- 1.79 secs); type: toxicity, organism-based; details: in vivo, 1 min; summary of the method: as §1
[21] = system: Mus musculus; assay: Analgesic activity in mouse assessed as time of paw licking during phase 1 at 27 mg/kg, ip measured for 5 mins by formalin test (reference value: 43.89 +/- 6.64 secs); type: functional; summary of the method: as §2

In the case of Cc1ccc(OCCOCCNC(C)CO)c(C)c1 (racemic), the Activity [1] is reported as 0%, the ED50 [2] is reported as 27.1 mg/kg and the Activity [3] is reported as 117.23%. For the same molecule, the Activity [4] was “Non-Toxic”, the Activity [5] was “Non-Toxic” and the Time [6] was 1269 s. The Activity [7] was “Non-Toxic”, the Activity [8] was “inactive” and the Activity [9] was “Non-Toxic”. The Activity [10] was 2.31%, the Time [11] was 575.8 s and the TD50 at 1 min [12] was 109 mg/kg. For the same molecule, the Activity [13] was 6.76 mA, the Activity [14] was “Non-Toxic” and the selectivity ratio [15] was 4.02. For the same molecule, the Activity [16] was “Active”, the Activity [17] was “Non-Toxic” and the Activity [18] was 68.92%. It also gave an Activity [19] of 83.41%, a Time [20] of 6 s and a Time [21] of 67.25 s.
